Laboratory results published in ChEMBL document CHEMBL3352303, “Characterization of TRIF selectivity in the AGP class of lipid A mimetics: role of secondary lipid chains” (Bioorg Med Chem Lett, 2015).

Molecular target: Toll-like receptor 4/MD-2 (Homo sapiens, UniProt O00206+Q9Y6Y9)
Experiment: Activation of TLR4/MD2 (unknown origin) expressed in HEK293 cells co-expressing CD14 assessed as induction of MyD88-dependent NF-kappaB activity after 24 hrs by NF-kappaB SEAP reporter gene assay
Format: cell-based
Conditions: hek293, 24 h
Procedure, shortened: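 HEK293 cells stably transfected with human TLR4, MD-2, CD14 and an NF-κB-inducible promoter driving secreted embryonic alkaline phosphatase (SEAP). Compounds formulated at 2 mg/mL in 2% aq. glycerol (stock), applied as a dose response for 24 h. Read-out was relative SEAP activity in cell culture supernatants.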

Sequence of Toll-like receptor 4/MD-2 (O00206 whole entry): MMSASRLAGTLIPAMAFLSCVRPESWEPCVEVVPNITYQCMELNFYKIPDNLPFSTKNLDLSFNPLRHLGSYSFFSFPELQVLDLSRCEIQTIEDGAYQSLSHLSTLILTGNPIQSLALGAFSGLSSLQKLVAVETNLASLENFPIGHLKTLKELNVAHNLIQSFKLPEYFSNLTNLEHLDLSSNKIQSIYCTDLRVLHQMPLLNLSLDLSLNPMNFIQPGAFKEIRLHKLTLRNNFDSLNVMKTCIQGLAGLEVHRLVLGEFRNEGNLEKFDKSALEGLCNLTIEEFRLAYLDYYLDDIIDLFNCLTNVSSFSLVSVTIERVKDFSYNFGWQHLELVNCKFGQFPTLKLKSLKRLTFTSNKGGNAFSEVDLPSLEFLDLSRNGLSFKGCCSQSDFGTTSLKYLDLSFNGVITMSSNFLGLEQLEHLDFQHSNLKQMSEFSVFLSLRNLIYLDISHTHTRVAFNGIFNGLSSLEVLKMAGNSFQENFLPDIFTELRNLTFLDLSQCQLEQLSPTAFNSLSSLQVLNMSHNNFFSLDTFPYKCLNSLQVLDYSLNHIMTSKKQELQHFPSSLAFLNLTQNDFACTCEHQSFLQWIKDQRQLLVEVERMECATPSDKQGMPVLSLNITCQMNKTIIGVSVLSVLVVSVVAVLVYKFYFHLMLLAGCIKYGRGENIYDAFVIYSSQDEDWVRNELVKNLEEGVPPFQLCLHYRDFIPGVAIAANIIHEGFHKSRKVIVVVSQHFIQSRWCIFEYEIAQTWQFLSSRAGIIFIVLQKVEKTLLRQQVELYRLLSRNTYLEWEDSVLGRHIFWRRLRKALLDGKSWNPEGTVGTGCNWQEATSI
Sequence of Toll-like receptor 4/MD-2 (Q9Y6Y9 whole entry): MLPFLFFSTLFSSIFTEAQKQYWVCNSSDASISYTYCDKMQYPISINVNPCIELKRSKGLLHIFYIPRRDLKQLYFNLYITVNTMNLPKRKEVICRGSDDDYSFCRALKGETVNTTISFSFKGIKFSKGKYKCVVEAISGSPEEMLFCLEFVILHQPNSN

SMILES: CCCCCCCCCCC[C@H](CC(=O)N[C@H](CO[C@@H]1O[C@H](CO)[C@@H](OP(=O)(O)O)[C@H](OC(=O)C[C@@H](CCCCCCCCCCC)OCCCCCCCCCC)[C@H]1NC(=O)C[C@@H](CCCCCCCCCCC)OC(=O)CCCCCCCCC)C(=O)O)OCCCCCCCCCC
- Activity: Toxic

SMILES: CCCCCCCCCCC[C@H](CC(=O)N[C@H]1[C@H](OC[C@@H](NC(=O)C[C@@H](CCCCCCCCCCC)OCCCCCCCCCC)C(=O)O)O[C@H](CO)[C@@H](OP(=O)(O)O)[C@@H]1OC(=O)C[C@@H](CCCCCCCCCCC)OC(=O)CCCCCCCCC)OCCCCCCCCCC
- Activity: Non-toxic

SMILES: CCCCCCCCCCC[C@H](CC(=O)N[C@H]1[C@H](OC[C@@H](NC(=O)C[C@@H](CCCCCCCCCCC)OC(=O)CCCCCCCCC)C(=O)O)O[C@H](CO)[C@@H](OP(=O)(O)O)[C@@H]1OC(=O)C[C@@H](CCCCCCCCCCC)OCCCCCCCCCC)OCCCCCCCCCC
- Activity: Toxic

SMILES: CCCCCCCCCCC[C@H](CC(=O)N[C@H](CO[C@@H]1O[C@H](CO)[C@@H](OP(=O)(O)O)[C@H](OC(=O)C[C@@H](CCCCCCCCCCC)OC(=O)CCCCCCCCC)[C@H]1NC(=O)C[C@@H](CCCCCCCCCCC)OC(=O)CCCCCCCCC)C(=O)O)OCCCCCCCCCC
- Activity: Non-toxic

SMILES: CCCCCCCCCCC[C@H](CC(=O)N[C@H]1[C@H](OC[C@H](NC(=O)C[C@@H](CCCCCCCCCCC)OC(=O)CCCCCCCCC)C(=O)O)O[C@H](CO)[C@@H](OP(=O)(O)O)[C@@H]1OC(=O)C[C@@H](CCCCCCCCCCC)OC(=O)CCCCCCCCC)OC(=O)CCCCCCCCC
- Activity: Toxic

SMILES: CCCCCCCCCCC[C@H](CC(=O)N[C@H]1[C@H](OC[C@H](NC(=O)C[C@@H](CCCCCCCCCCC)OCCCCCCCCCC)C(=O)O)O[C@H](CO)[C@@H](OP(=O)(O)O)[C@@H]1OC(=O)C[C@@H](CCCCCCCCCCC)OCCCCCCCCCC)OCCCCCCCCCC
- Activity: Toxic

SMILES: CCCCCCCCCCC[C@H](CC(=O)N[C@H]1[C@H](OC[C@@H](NC(=O)C[C@@H](CCCCCCCCCCC)OC(=O)CCCCCCCCC)C(=O)O)O[C@H](CO)[C@@H](OP(=O)(O)O)[C@@H]1OC(=O)C[C@@H](CCCCCCCCCCC)OC(=O)CCCCCCCCC)OC(=O)CCCCCCCCC
- Activity: Toxic

SMILES: CCCCCCCCCCC[C@H](CC(=O)O[C@@H]1[C@@H](NC(=O)C[C@@H](CCCCCCCCCCC)OC(=O)CCCCCCCCC)[C@H](OC[C@@H](NC(=O)C[C@@H](CCCCCCCCCCC)OC(=O)CCCCCCCCC)C(=O)O)O[C@H](CO)[C@H]1OP(=O)(O)O)OCCCCCCCCCC
- Activity: Toxic

SMILES: CCCCCCCCCCC[C@H](CC(=O)N[C@H]1[C@H](OC[C@@H](NC(=O)C[C@@H](CCCCCCCCCCC)OC(=O)CCCCCCCCC)C(=O)O)O[C@H](CO)[C@@H](OP(=O)(O)O)[C@@H]1OC(=O)C[C@@H](CCCCCCCCCCC)OC(=O)CCCCCCCCC)OCCCCCCCCCC
- Activity: Non-toxic

SMILES: CCCCCCCCCCC[C@H](CC(=O)N[C@H]1[C@H](OC[C@@H](NC(=O)C[C@@H](CCCCCCCCCCC)OCCCCCCCCCC)C(=O)O)O[C@H](CO)[C@@H](OP(=O)(O)O)[C@@H]1OC(=O)C[C@@H](CCCCCCCCCCC)OCCCCCCCCCC)OCCCCCCCCCC
- Activity: Non-toxic

SMILES: CCCCCCCCCCCCCC(=O)O[C@H](CCCCCCCCCCC)CC(=O)N[C@H]1[C@H](OC[C@H](NC(=O)C[C@@H](CCCCCCCCCCC)OC(=O)CCCCCCCCCCCCC)C(=O)O)O[C@H](CO)[C@@H](OP(=O)(O)O)[C@@H]1OC(=O)C[C@@H](CCCCCCCCCCC)OC(=O)CCCCCCCCCCCCC
- Activity: Non-toxic
